Assay results as given in ChEMBL document CHEMBL4346690, “Structure-activity relationship studies of (E)-3,4-dihydroxystyryl alkyl sulfones as novel neuroprotective agents based on improved antioxidant, anti-inflammatory activities and BBB permeability” (Eur J Med Chem, 2019).
Calls of active or inactive are those of the source. The rule behind the calls is not given here.

What was measured:
[1] = tested on: PC-12; assay: Neuroprotection activity in rat PC12 cells assessed as reduction in 6-OHDA-induced cell damages at 10 uM preincubated for 3 hrs followed by H2O2 addition and measured after 24 hrs by MTT assay relative to control; type: functional, cell-based; conditions: in the assay text read “6-OHDA addition” for “H2O2 addition”
Outline: (§1)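 PC12 cells plated at 2 × 10^5 cells mL−1 for 1 day, pretreated 3 h with compounds at 2.5, 5 or 10 µM, then 6-OHDA (final 250 µM) added for 24 h. Viability by MTT, absorbance 570 nm; untreated cells = 100%; mean ± SD, n = 3.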

[2] = Anti-neuroinflammatory activity in […] BV2 cells assessed as reduction in LPS-induced NO production preincubated for 3 hrs followed by LPS stimulation for 24 hrs by Griess assay; type: functional, cell-based; conditions: BV-2
Outline: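 BV2 microglia seeded 3 × 10^5 cells mL−1 for 1 day; compounds in medium added for 3 h, then LPS (final 100 ng mL−1) for a further 24 h. Supernatant mixed with Griess reagent, absorbance at 540 nm. Inhibition % from NO release of LPS-only, unstimulated and compound+LPS wells; IC50 reported; mean ± SD, n = 3.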

[3] = Antioxidant activity assessed as DPPH radical scavenging activity after 1 hr by […]; type: functional
Outline: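 DPPH (0.2 mM) in ethanol mixed with sample, kept 1 h at room temperature, absorbance read at 517 nm. Scavenging % = [1−(Ac−Ab)/A0]×100, where Ab is the sample in ethanol without DPPH and A0 is the ethanol+DPPH control. EC50 reported; vitamin C used as reference antioxidant; mean ± SD, n = 3.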

[4] = Cytotoxicity against […] BV2 cells assessed as cell viability at 0.625 to 40 uM after 24 hrs by MTS assay; type: cell-based; conditions: read-out: Activity
Outline: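 Viability of BV2 cells read by MTS under the NO-assay conditions: 3 h compound (0.625–40 µM) pretreatment followed by LPS 100 ng mL−1 for 24 h.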

[5] = Cytotoxicity against rat PC12 cells assessed as cell viability at 100 uM after 24 hrs by MTT assay; type: cell-based, PC-12; conditions: read-out: Activity
Outline: (§2)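 Cells kept in high-glucose DMEM with 10% FBS and 1% PS at 37 °C, 5% CO2. Plated 1 day, then compounds for 24 h; viability by MTT at 100 µM as ODtreated/ODcontrol × 100%, untreated = 100%. Mean ± SD, n = 3.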

[6] = tested on: PC-12; assay: Neuroprotection activity in rat PC12 cells assessed as reduction in 6-OHDA-induced cell damages at 2.5 uM preincubated for 3 hrs followed by H2O2 addition and measured after 24 hrs by MTT assay relative to control; type: functional, cell-based; conditions: in the assay text read “6-OHDA addition” for “H2O2 addition”; outline: as §1
[7] = tested on: PC-12; assay: Neuroprotection activity in rat PC12 cells assessed as reduction in H2O2-induced cell death preincubated for 3 hrs followed by H2O2 addition and measured after 3 hrs by MTS assay; type: functional, cell-based
Outline: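 PC12 cells plated at 2 × 10^5 cells mL−1 for 1 day, pretreated 3 h with compounds, then H2O2 (final 400 µM) for 3 h. Viability by MTS at 490 nm relative to untreated cells (100%); single-concentration tests at 2.5, 5, 10 µM and IC50 values; mean ± SD, n = 3.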

[8] = Cytotoxicity against […] BV2 cells assessed as cell viability at 100 uM after 24 hrs by MTT assay; type: cell-based; conditions: read-out: Activity; outline: as §2

Structure (SMILES)	Activity [1]	IC50 [2]	EC50 [3]	viability at 24 h, up to 40 µM [4]	viability at 24 h, 100 µM [5]	Activity [6]	IC50 [7]	viability at 24 h, 100 µM [8]
CCCCCCCCCCCS(=O)(=O)/C=C/c1ccc(O)c(O)c1	Active	6.9 µM	11.4 µM	> 90%	52.1%	Active	2.34 µM	23.2%
CCCCCCCCS(=O)(=O)/C=C/c1ccc(O)c(O)c1	Active	7.6 µM	6.4 µM	> 90%	73.6%	Active	1.45 µM	63.6%
O=S(=O)(/C=C/c1ccc(O)c(O)c1)CCCCCCCO	Active	14.3 µM	5.9 µM	> 90%	91.8%	Active	9.91 µM	72%
O=C(/C=C/c1ccc(O)c(O)c1)OCCc1ccccc1 [CAFFEIC ACID PHENETHYL ESTER]	Active	6 µM	14.6 µM	> 90%	85.1%	–	2 µM	69.3%
O=S(=O)(/C=C/c1ccc(O)c(O)c1)CC1CCCO1 (stereo unspecified)	inactive	54.6 µM	10.5 µM	> 90%	98%	–	27.1 µM	93.9%
O=S(=O)(/C=C/c1ccc(O)c(O)c1)CCC1CCCC1	Active	2.5 µM	6.8 µM	> 90%	77.7%	Active	1.96 µM	76.6%
O=S(=O)(/C=C/c1ccc(O)c(O)c1)CCCCCCCCCCCO	Active	13.3 µM	22.6 µM	> 90%	100%	Active	24.1 µM	50.4%
O=S(=O)(/C=C/c1ccc(O)c(O)c1)CC1CCC1	Active	20.8 µM	8.8 µM	> 90%	80.2%	–	4.81 µM	83.8%
CC(C)(C)OC(=O)N1CCCC1CS(=O)(=O)/C=C/c1ccc(O)c(O)c1 (stereo unspecified)	inactive	7 µM	7.1 µM	> 90%	52.5%	–	7.2 µM	68.7%
O=S(=O)(/C=C/c1ccc(O)c(O)c1)CCCCCCCCCO	Active	11 µM	7.5 µM	> 90%	95.2%	Active	7.91 µM	54.4%
CCCCCCCCCS(=O)(=O)/C=C/c1ccc(O)c(O)c1	Active	7.4 µM	7.7 µM	> 90%	70.6%	Active	1.93 µM	66.6%
O=S(=O)(/C=C/c1ccc(O)c(O)c1)CC1CC1	inactive	33.5 µM	10.5 µM	> 90%	92.9%	–	6.61 µM	87.8%
CCCCCCCCCCS(=O)(=O)/C=C/c1ccc(O)c(O)c1	Active	7.3 µM	6.8 µM	> 90%	59.7%	Active	2.21 µM	34.1%
O=S(=O)(/C=C/c1ccc(O)c(O)c1)CC1CCCC1	Active	15.8 µM	9.4 µM	> 90%	85.4%	Active	2.19 µM	72.7%
O=S(=O)(/C=C/c1ccc(O)c(O)c1)CCC1CCCCC1	Active	11.3 µM	9.8 µM	> 90%	94.9%	Active	2 µM	62.6%
O=S(=O)(/C=C/c1ccc(O)c(O)c1)CCCCCCCCO	Active	12.2 µM	6.7 µM	> 90%	87.3%	Active	7.91 µM	49.5%
O=S(=O)(/C=C/c1ccc(O)c(O)c1)CC1CCCN1 (stereo unspecified)	–	103 µM	13.8 µM	> 90%	55.9%	–	–	76.4%
O=S(=O)(/C=C/c1ccc(O)c(O)c1)CC1CCCCO1 (stereo unspecified)	Active	6.9 µM	10.8 µM	> 90%	88.3%	–	3.34 µM	78.8%
CCCCCCCCCCCCS(=O)(=O)/C=C/c1ccc(O)c(O)c1	Active	6.6 µM	8.5 µM	> 90%	28.2%	Active	2.27 µM	25.2%
CCCCCCCS(=O)(=O)/C=C/c1ccc(O)c(O)c1	Active	8.5 µM	7.1 µM	> 90%	85.7%	Active	1.33 µM	52.5%
